Bioassay records as filed in PubChem BioAssay.
ZTA counter: counter-screen for EBNA-1 inhibitors: inhibitors of Epstein-Barr virus ZTA; AID 2234; inhibition, % at 11 µM; ZTA-DNA binding, fluorescence polarization; hit rate 0.15% among 320,000; in the data active means inhibition above about 33%
Target sequence (P03206 whole entry, looked up): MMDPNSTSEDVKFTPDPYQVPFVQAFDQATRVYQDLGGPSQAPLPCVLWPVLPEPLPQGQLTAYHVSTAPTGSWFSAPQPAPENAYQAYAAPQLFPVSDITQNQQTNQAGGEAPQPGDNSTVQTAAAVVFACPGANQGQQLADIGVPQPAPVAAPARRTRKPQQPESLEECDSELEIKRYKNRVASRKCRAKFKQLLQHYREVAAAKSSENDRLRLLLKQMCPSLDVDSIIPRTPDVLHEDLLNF
DNA FID counter: counter-screen for HCV NS3 helicase inhibitors: DNA intercalator displacement; DNA fluorescent intercalator displacement, fluorescence; inhibition, % at 7.9 µM; hit rate 0.17% among 290,000; in the data active means inhibition above about 37%;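 further: 0% = vehicle and 100% = reference compound; higher means more ethidium bromide displaced from hairpin DNA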
FGF22 binding: FGF22 (human) thermal shift binding | AID 651658 | hit rate 1.5% among 340,000 | Q9HCT0 | activity (Tm shift, normalised), % at 9.99 µM | recombinant FGF22 thermal shift, SYPRO orange fluorescence; percent of sucrose octasulfate shift, DMSO zero;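 active means mean Tm shift, scaled 0 neutral to 100 positive control, at about 1.3% or above, every replicate too, limit read from the data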
Target sequence (Q9HCT0 whole entry, looked up): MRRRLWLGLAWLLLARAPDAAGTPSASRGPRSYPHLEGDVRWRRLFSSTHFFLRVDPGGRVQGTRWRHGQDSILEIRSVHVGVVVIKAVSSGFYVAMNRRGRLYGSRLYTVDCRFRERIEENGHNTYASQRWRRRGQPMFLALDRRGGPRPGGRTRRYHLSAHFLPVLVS
EBNA-1 inhibitor: blocks EBNA-1 binding to DNA; EBNA-1 DNA binding, fluorescence polarization; inhibition, % at 14.8 µM; hit rate 0.34% among 300,000; in the data active means inhibition above about 28%
NS3 helicase inh: blocks Hepatitis C virus NS3 helicase unwinding; NS3 helicase DNA unwinding, Cy5 molecular beacon fluorescence; inhibition, % at 10.9 µM; hit rate 0.56% among 290,000; AID 1800;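 active means inhibition above the mean of all tested compounds plus 3 SD, set per campaign, cut at about 35% in these data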;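 further: 0% = DMSO wells and 100% = thioflavine S control wells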
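Material: hepatitis C virus NS3 helicase domain fragment enzyme; measured by: Cy5 fluorescence, 0 and 60 min reads; control set: DMSO and thioflavine S; incubation: 60 min unwinding reaction at 25 °C after ATP addition; read-out basis: % inhibition from 60/0 min fluorescence ratio, DMSO 0%, thioflavine S 100%; repeats: singlicate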
GRIN3A LBD mod: NR3A (human) ligand-binding domain modulation. NR3A LBD differential scanning fluorimetry, Tm shift; 0% = protein alone, 100% = glycine-bound protein. Tm shift relative to glycine control, % at 25 µM. hit rate 2.5% among 340,000;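 active means melting temperature shift of at least 10% of the positive control shift, at one fixed dose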
* marks the source's active call; other numbers are inactive results; / = not tested or not shown. Sampled rows, rich in hits. Any-hit rate of the full collection: about 3.6%.

SMILES	ZTA counter	DNA FID counter	FGF22 binding	EBNA-1 inhibitor	NS3 helicase inh	GRIN3A LBD mod
Clc1cccc(-c2nc(NCCN3CCOCC3)c3ccccc3n2)c1	3	9	0	4	-16	-5
CC(=O)Nc1cccc(-c2csc(Nc3ccc(C)cn3)n2)c1	5	-15	/	0	-5	27*
O=C(CSc1nc(-c2ccc(F)cc2)nc2c1Cc1ccccc1O2)Nc1ccc(C(=O)O)cc1	/	-17	0	/	19	33*
CSc1ncccc1C(=O)OCC(=O)Nc1ccc(C)c(S(=O)(=O)N2CCOCC2)c1	/	/	43*	/	/	0
C[C@H](CO)N1C[C@H](C)[C@@H](CN(C)Cc2ccc(Cl)c(Cl)c2)Oc2ccc(N(C)C)cc2CC1=O	/	/	-2	/	/	/
O=C(c1ccc(F)cc1)N1CCCCN2[C@H](CO)[C@H](c3ccc(-c4ccc(F)cc4)cc3)[C@H]2C1	/	/	0	/	/	/
O=c1/c(=C/c2ccccn2)sc2nc3ccccc3n12	12	1	/	-5	6	2
O=C(N/N=C/c1ccc2c(c1)OCO2)c1cc(-c2ccc(F)cc2)nc2ccccc12	2	-5	0	7	17	25*
CC(=O)c1ccc(NC(=O)Nc2ccc3c(c2)nc(C)n3C)cc1	10	26	41	-4	-2	5
CCCNC(=O)N1C[C@H](O)COC[C@@H]2O[C@H](CC(=O)N3CCC(Cc4ccccc4)CC3)CC[C@H]21	/	/	0	/	/	/
COC(=O)C1=C(NC(=O)COc2ccc(Cl)cc2Cl)CCS1	-3	-3	0	6	16	15*
O=C(NN=C1CCCCCC1)c1cc2ccccc2cc1O	-10	-13	0	5	15	-2
O=C(Nc1ccc(Cl)cc1)c1ccc2snnc2c1	-4	-5	0	-12	0	-34
COc1cc(/C=N/NC(=O)c2cc(-c3cccc(Br)c3)nc3ccccc23)cc(OC)c1O	-11	/	0	-15	/	13*
CCOC(=O)C1(Cc2cccc(Cl)c2)CCCN(C(=O)c2ccco2)C1 (stereo unspecified)	-6	-52	0	-1	-12	-3
O=[N+]([O-])c1cccc(-c2cc(-c3cc(Br)ccc3O)[nH]n2)c1	-7	9	0	-5	-6	13*
O=C(Nc1ccc(Cl)c(Cl)c1)Nc1ccccc1C(=O)O	-29	-16	/	10	2	18*
C[C@H](CO)N1C[C@H](C)[C@H](CN(C)C(=O)C2CC2)Oc2cc(C#C[C@@H](C)O)ccc2S1(=O)=O	/	/	0	/	/	/
Nc1c2c(nc3ccc(Br)cc13)N(Cc1ccccc1)CC2	-8	-8	0	8	16	0
O=C(N/N=C/c1ccncc1)NC12CC3CC(CC(C3)C1)C2	-6	-25	0	4	3	-1
CS(=O)(=O)Nc1ccc2c(c1)[C@@H]1C[C@@H](CC(=O)N3CCOCC3)O[C@H](CO)[C@@H]1O2	/	/	0	/	/	/
O=C(Nc1ccccc1)Nc1ccccc1NS(=O)(=O)c1cccs1	-11	3	/	8	7	22*
C/C=C/c1ccc2c(c1)O[C@@H](CN(C)C(=O)CN(C)C)[C@@H](C)CN([C@@H](C)CO)S2(=O)=O	/	/	0	/	/	/
C[C@@H]1CCCCO[C@H](CN(C)C(=O)C2CCCCC2)[C@@H](C)CN([C@@H](C)CO)C(=O)c2cc(NS(=O)(=O)c3ccc(F)cc3)ccc2O1	/	/	0	/	/	/
Cc1oc(-c2ccccc2)cc1C(=O)Nc1ccccc1	-2	-7	/	-3	-4	4
SMILES	ZTA counter	DNA FID counter	FGF22 binding	EBNA-1 inhibitor	NS3 helicase inh	GRIN3A LBD mod
C[C@H](CO)N1C[C@H](C)[C@@H](CN(C)C(=O)Nc2ccc(F)cc2)Oc2c(NC(=O)c3cnccn3)cccc2C1=O	/	/	0	/	/	/
CCC(=O)N(C)C[C@@H]1Oc2cc(-c3cccc(OC)c3)ccc2S(=O)(=O)N([C@H](C)CO)C[C@H]1C	/	/	0	/	/	/
COc1cc(/C=N/NC(=O)c2cccnc2)ccc1OCC(=O)Nc1ccc(C)cc1	11	-12	44*	-15	-2	-23
COC(=O)C[C@@H]1CC[C@H]2[C@H](COc3ccc(NC(=O)c4ccc(F)cc4)cc3C(=O)N2C)O1	/	/	0	/	/	/
C[C@H](CO)N1C[C@H](C)[C@H](CN(C)Cc2cccc3c2OCCCO3)OCc2ccccc2-c2c(n(C)c3ccccc23)C1=O	/	/	0	/	/	/
O=C(NC(CSCc1ccccc1)C(=O)N/N=C/c1ccc(O)cc1O)c1ccc([N+](=O)[O-])cc1 (stereo unspecified)	-2	-4	/	20	5	16*
O=C(NCC[C@H]1CC[C@@H](NC(=O)c2cnccn2)[C@@H](CO)O1)Nc1ccc(F)cc1	/	/	0	/	/	/
C[C@@H]1CN([C@H](C)CO)C(=O)c2cc(NS(C)(=O)=O)ccc2O[C@@H](C)CCCCO[C@@H]1CN(C)S(C)(=O)=O	/	/	0	/	/	/
O=C(NC(=S)NCc1ccc(Cl)cc1Cl)c1ccco1	/	/	43*	/	/	-10
Cc1ccc(-c2noc(CCC(=O)Nc3ccc(C)cn3)n2)cc1	9	-4	/	2	-8	11*
O=C(/C=C/c1ccc(S(=O)(=O)NCc2ccco2)cc1)N1CCN(c2ccccc2)CC1	-3	-29	0	6	-13	16*
COC(=O)c1c(CC[C@@H](CO)NC(=O)N[C@H](Cc2ccccc2)Cn2cc(-c3ccccn3)nn2)oc(C(C)=O)c1C(=O)OC	/	/	0	/	/	/
O=C(N/N=C\c1c(O)ccc2ccccc12)c1ccc(O)cc1	3	-10	0	-8	14	41*
NC(=O)Nc1ccc(C(=O)OCC(=O)c2c[nH]c3ccccc23)cc1	/	/	44*	/	/	-10
C[C@H]1CN([C@@H](C)CO)C(=O)c2cccc(NC(=O)C3CC3)c2O[C@@H]1CN(C)Cc1ccccc1	/	/	0	/	/	/
CN(C(=O)C1CCN(S(=O)(=O)c2ccccc2[N+](=O)[O-])CC1)C1CCCCC1	/	/	44*	/	/	-10
COc1ccc(OCC(=O)Nc2nc3ccc(NC(C)=O)cc3s2)cc1	-1	-10	1	3	0	14*
COc1ccc(-c2ccc3c(c2)C2CC3CCN2Cc2ccc(OC(F)(F)F)cc2)cc1 (stereo unspecified)	/	/	43*	/	/	1
OCCC1CN(Cc2cccc3nccnc23)CCN1Cc1ccc(F)c(F)c1 (stereo unspecified)	-7	-8	44*	3	0	-6
CSc1ccc(Cl)c(C(=O)OCC(=O)NC2CC2)c1	1	-4	/	-7	6	12*
CCOC(=O)CSc1ncnc2c1nnn2-c1ccc(F)cc1	2	7	/	5	1	0
C/C(=N\NS(=O)(=O)c1ccccc1)c1cccc(NC(=O)c2cccc(Cl)c2)c1	5	-1	/	4	11	15*
CC/C(=N\NC(=O)c1nnn(-c2nonc2N)c1CN(C)c1ccccc1)c1ccccc1	5	-25	0	6	-7	242*
